ChEMBL document CHEMBL2177091, “Spirocyclic sulfamides as β-secretase 1 (BACE-1) inhibitors for the treatment of Alzheimer's disease: utilization of structure based drug design, WaterMap, and CNS penetration studies to identify centrally efficacious inhibitors” (J Med Chem, 2012)

Columns and labels:
[1] = in vitro; conditions: human, liver microsomes
[2] = Ratio of free drug concentration in brain to free drug concentration in plasma in FVB/N mouse at 10 mg/kg, sc after 60 mins; format: ADME, organism-based; parameters: dose 10 mg/kg, route subcutaneous; conditions: brain and plasma (free concentrations), read-out: K(p,uu,brain)
In short: (§1)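 Mice dosed 10 mg/kg subcutaneously; plasma and brain exposures taken at 60 min. Unbound fractions determined by equilibrium dialysis.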

[3] = Intrinsic clearance in rat liver microsomes; format: ADME, Microsome; conditions: read-out: CLH
[4] = Ratio of drug uptake in brain to plasma in FVB/N mouse at 10 mg/kg, sc after 60 mins; format: ADME, organism-based; parameters: dose 10 mg/kg, route subcutaneous; conditions: brain and plasma, read-out: BPR
In short: as §1

[5] = tested on: Plasma; experiment: Fraction unbound in FVB/N mouse plasma at 1 uM after 6 hrs by equilibrium dialysis; format: ADME, cell-free

| Compound | CLint scaled [1] [mL/min/kg] | Kp uu at 1 h [2] | CLint scaled [3] [mL/min/kg] | Kp at 1 h [4] | Cp(f) [5] |
| --- | --- | --- | --- | --- | --- |
| CCOc1cc(CN2CC[C@@]3(C[C@@H]2C)CN(C)S(=O)(=O)N3c2cccc(F)c2)ccc1O | 79.9 |  |  |  |  |
| CC(C)Oc1cc(CN2CC[C@@]3(C[C@@H]2C)CN(C)S(=O)(=O)N3c2cccc(F)c2)ccc1O | 15.4 | 0.27 | 59.7 | 0.35 | 0.17 |
| CC(C)Oc1cccc(CN2CC[C@@]3(C[C@@H]2C)CN(C)S(=O)(=O)N3c2cccc(F)c2)c1 | > 19 | 0.65 | > 65.5 | 0.97 | 0.036 |
| CC(=O)Nc1ccc(CN2CC[C@@]3(C[C@@H]2C)CN(C)S(=O)(=O)N3c2cccc(F)c2)cc1 | > 300 |  |  |  |  |
| CC(C)Oc1cccc(CN2CC[C@]3(CNS(=O)(=O)N3c3cccc(F)c3)C[C@@H]2C)c1 | > 19 | 0.22 | > 65.5 | 0.67 | 0.041 |

The remaining lines, values ahead:

| CLint scaled [1] [mL/min/kg] | Kp uu at 1 h [2] | CLint scaled [3] [mL/min/kg] | Kp at 1 h [4] | Cp(f) [5] | Compound |
| --- | --- | --- | --- | --- | --- |
| 173 |  |  |  |  | C[C@H]1C[C@]2(CCN1Cc1ccc(O)c(Cl)c1)CN(C)S(=O)(=O)N2c1cccc(F)c1 |
| 175 |  |  |  |  | C[C@H]1C[C@]2(CCN1Cc1ccc3[nH]ccc3c1)CN(C)S(=O)(=O)N2c1cccc(F)c1 |
| 74.2 |  |  |  |  | CCc1n[nH]c2ccc(CN3CC[C@@]4(C[C@@H]3C)CN(C)S(=O)(=O)N4c3cccc(F)c3)cc12 |
| 152 |  |  |  |  | C[C@H]1C[C@]2(CCN1Cc1ccc(O)cc1)CN(C)S(=O)(=O)N2c1cccc(F)c1 |
